MsrA inh: inhibitors of bovine MsrA; hit rate 0.75% among 360,000; inhibition, % at 15.5 µM; AID 651718; purified bovine MsrA, absorbance read-out; in the data active means inhibition above about 4.5%;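 further: 0% = vehicle wells with enzyme and 100% = reference inhibitor wells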
bovine MsrA act: activators of bovine methionine sulfoxide reductase A; purified bovine MsrA, absorbance read-out; activation, % at 10.6 µM; hit rate 0.3% among 360,000; in the data active means activation above about 7.5%;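 further: 0% = vehicle and 100% = reference activator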
PKA-R1A act: PKA-R1A complex activation. PKA-R1A dissociation, Cy5-IP20 fluorescence polarization; scaled: DMSO 0%, 113 µM cGMP 100%. hit rate 0.083% among 340,000. activation, % at 11.4 µM. P00514+P68181;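 active means percent activation above the mean of all tested compounds plus 3 SD, cut at about 19% in these data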;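 further: higher means more PKAc released from R1A so a rise in polarization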
IMP-1 inhibitor: inhibitors of Pseudomonas aeruginosa IMP-1 metallo-beta-lactamase | purified IMP-1, nitrocefin hydrolysis, epi-absorbance fluorescence | inhibition, % at 5.6 µM | hit rate 0.45% among 290,000;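 active means inhibition above the mean plus 3 SD of all compounds in the same screening run, cut at about 4.5% in these data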;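 further: 0% = IMP-1 with DMSO and 100% = DMSO wells lacking enzyme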
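Assay system: purified recombinant IMP-1 beta-lactamase. Input: IMP-1 0.2 nM before substrate addition. Buffer or medium: Zinc- and detergent-supplemented HEPES buffer, pH 7.1. Schedule: 25 °C, 15 min preincubation, 25 min reaction. Signal: Epi-absorbance fluorescence, 480 nm excitation, 530 nm emission. Evaluation: percent inhibition from optical density relative to buffer-blank wells.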
PKA-R2B activ: PKA-R2B complex activation; P22694+P31323; PKA-R2B holoenzyme dissociation, Cy5-IP20 fluorescence polarization; R2B truncated from residue 108, S112A mutant; 0% DMSO only, 100% 113 µM cGMP; activation, % at 11.4 µM; hit rate 0.079% among 340,000;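 active means activation above a cutoff set at the mean over all compounds plus 3 SD, cut at about 18% in these data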;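 further: higher means more holoenzyme dissociation and a rise in polarization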
Target sequence (P31323 whole entry, looked up, other chains not shown, the tested form may be a part): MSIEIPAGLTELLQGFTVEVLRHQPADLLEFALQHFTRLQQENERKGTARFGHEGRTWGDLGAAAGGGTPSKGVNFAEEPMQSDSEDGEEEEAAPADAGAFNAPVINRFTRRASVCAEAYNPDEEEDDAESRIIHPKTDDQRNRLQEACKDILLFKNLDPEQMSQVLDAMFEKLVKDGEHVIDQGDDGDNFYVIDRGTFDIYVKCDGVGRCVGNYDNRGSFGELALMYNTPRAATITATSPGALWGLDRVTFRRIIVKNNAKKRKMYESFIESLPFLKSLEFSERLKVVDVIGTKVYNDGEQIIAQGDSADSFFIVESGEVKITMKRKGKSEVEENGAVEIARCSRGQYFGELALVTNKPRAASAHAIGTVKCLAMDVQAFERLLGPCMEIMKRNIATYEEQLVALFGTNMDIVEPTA
VIM-2 inhibitor: inhibitors of Pseudomonas aeruginosa VIM-2 metallo-beta-lactamase; purified VIM-2, nitrocefin hydrolysis, epi-absorbance fluorescence; inhibition, % at 5.6 µM; hit rate 0.89% among 290,000;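 active means inhibition above the mean of all tested compounds plus 3 SD, cutoff set per screening run, cut at about 7.5% in these data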;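 further: red hydrolysis product quenches plate fluorescence so inhibitors raise well fluorescence; 0% = enzyme with DMSO and 100% = DMSO without enzyme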
MsrA act confirm: confirmation of bovine methionine sulfoxide reductase A activators | activation, % at 10.6 µM | shares compounds with bovine MsrA act | purified bovine MsrA, absorbance read-out | AID 602270 | hit rate 12% among 1,000; in the data active means activation above about 4%;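 further: enzyme coupled to thioredoxin and thioredoxin reductase with NADPH; 0% = vehicle wells and 100% = reference activator wells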
* hit, by the source's call; x = no result given. Only some compounds are listed: those with a hit (about 2.1% of all), similar ones and a draw of the others.

SMILES | MsrA inh | bovine MsrA act | PKA-R1A act | IMP-1 inhibitor | PKA-R2B activ | VIM-2 inhibitor | MsrA act confirm
O=C(Nc1cccc(S(=O)(=O)N2CCOCC2)c1)c1cc(S(=O)(=O)N2CCOCC2)c(Cl)cc1Cl | -0.7 | 0.6 | -3.6 | x | -0.5 | x | x
CC(=O)Nc1nc(-c2ccc(Cl)cc2)nc(C)c1C(C)=O | 0.3 | 8.9* | -14.6 | -4.5 | -10.6 | 0.4 | 1.9
CCOC(=O)C1CCCN(C(=O)CCCn2nnnc2CN2CCOCC2)C1 (stereo unspecified) | -0.2 | 15.3* | 3.0 | -0.8 | -4.3 | -0.7 | -0.3
COC(=O)Cn1nnc(N2CCOCC2)n1 | -0.8 | 8.0* | x | -3.4 | x | -5.0 | 1.5
Cc1csc(N(C(=O)c2cccc(S(=O)(=O)N3CCCC3)c2)c2ccccc2)n1 | 0.2 | 14.7* | -6.7 | -4.8 | 5.8 | -4.3 | -2.6
COc1cc(Cl)c(CNC[C@H]2O[C@@H](n3ccc(=O)[nH]c3=O)[C@H](O)[C@@H]2O)c(Cl)c1O | 0.3 | 10.1* | 2.2 | x | -1.0 | x | -1.2
Cc1nnc(N/N=C/c2cccc(C(F)(F)F)c2)n1N | -1.5 | 13.2* | 4.5 | -2.7 | -6.0 | -5.2 | 0.9
Cc1ccc(NC(=O)COC(=O)c2ccc[n+]([O-])c2)c(Br)c1 | -0.8 | -8.9 | -5.9 | x | -16.0 | x | x
CCc1cc2c(-c3ccccc3)cc(=O)oc2cc1OCC(C)=O | 0.2 | -1.1 | -5.3 | -2.4 | -1.9 | 5.5 | x
Cc1cccc(OCCC(=O)OC(C)C(=O)Nc2ccc(Cl)cn2)c1 (stereo unspecified) | -0.4 | 15.5* | 6.0 | x | -11.1 | x | -1.9
CC(C)CN(CCCNC(=O)CC1Oc2ccccc2NC1=O)CC(C)C (stereo unspecified) | -0.7 | 8.6* | -8.6 | -3.1 | -0.2 | -3.3 | -0.3
CCCCn1c(=N)n(CC(=O)c2ccco2)c2ccccc21 | 0.2 | -2.5 | -1.4 | -1.0 | 3.8 | -2.5 | x
CCn1c(=O)cc(OCC(=O)O)c2ccccc21 | -1.6 | 14.4* | -14.5 | -1.5 | 4.7 | 1.8 | -1.3
N#Cc1c(NC(=O)/C=C/C(=O)O)sc2c1CCN(Cc1ccccc1)C2 | 1.6 | -2.2 | 8.4 | 2.4 | -6.6 | -2.8 | x
CC1CC(C)CN(CCCNC(=O)CCNC(=O)Cn2ccc3ccccc3c2=O)C1 (stereo unspecified) | -0.2 | 7.7* | -4.0 | -2.9 | -2.5 | -1.0 | -0.5
CC(C)c1ccc(C(=O)CSc2ncn[nH]2)cc1 | -0.6 | 14.2* | 5.4 | -3.2 | 4.4 | -2.0 | -2.0
O=C(NN1C(=O)c2cc(Br)ccc2NC1c1cc(Br)cc(Br)c1O)c1ccncc1 (stereo unspecified) | 0.2 | 8.9* | -6.7 | -2.5 | -14.2 | -0.7 | -4.2
O=C(N/N=C/C=C/c1ccccc1)c1cccc(Br)c1 | 4.4 | -1.3 | 8.6 | -1.7 | -5.4 | -1.2 | x
COc1cccc(NC(=O)COC(=O)CCn2c(C)csc2=O)c1 | -0.6 | 9.2* | 0.7 | x | -0.2 | x | -1.5
CNC(=O)C[C@H]1C(=O)N(C2CCCCC2)C[C@@H]1CSC | 0.1 | -3.6 | -0.1 | x | -11.6 | x | x
Cc1ccc(CNC(=O)Nc2ccc(F)cc2)n1C | 0.4 | 0.4 | 2.5 | -2.6 | -0.8 | -3.4 | x
Cc1c(OCC(=O)C(C)(C)C)ccc2c3c(c(=O)oc12)CCCC3 | -0.7 | -0.5 | -2.8 | -3.5 | -7.6 | 4.9 | x
O=C(N/N=C/c1cccnc1)c1cccc(F)c1 | -0.1 | -3.6 | -2.5 | -4.2 | -0.5 | -2.2 | x
COC(=O)[C@]12C[C@H](CC(=O)NCc3cccs3)C(=O)N(Cc3ccccc3)C1=C[C@H](C1CCCC1)O[C@@H]2C | 0.9 | x | x | x | x | x | x
O=C1C=C(c2c(O)ccc3ccccc23)c2ccccc2C1=O | -1.0 | 21.4* | -12.0 | x | -1.0 | x | 12.1*
SMILES | MsrA inh | bovine MsrA act | PKA-R1A act | IMP-1 inhibitor | PKA-R2B activ | VIM-2 inhibitor | MsrA act confirm
Cc1ccc(-n2nnnc2CNC(=O)C2CC(=O)N(c3ccc(F)cc3)C2)cc1C (stereo unspecified) | -0.5 | 7.7* | 2.7 | x | -0.7 | x | -1.3
COCC(=O)N(C)C[C@H]1Oc2ncc(C#C[C@H](C)O)cc2C(=O)N([C@@H](C)CO)C[C@H]1C | 0.1 | -0.9 | -10.1 | x | -4.0 | x | x
CCOC(=O)C1CCCN(C(=O)c2ccc3sccc3c2)CC1 (stereo unspecified) | -0.3 | -7.0 | x | x | x | x | x
Cc1ccccc1Cn1c(NC2CCCC2)nc2c1c(=O)[nH]c(=O)n2C | -0.7 | -1.2 | 1.1 | -2.4 | -4.7 | -2.4 | x
CSCCC(C(=O)NC(C)(C)C)n1c(-c2ccc3c(c2)OCO3)nc2ccccc21 (stereo unspecified) | -0.3 | x | x | x | x | x | x
COc1ccc(C2=NN(CCC(=O)NC3CCCCC3C)C(=O)CC2)cc1 (stereo unspecified) | -0.5 | -1.2 | -1.7 | x | 7.0 | x | x
Nc1nonc1C(=O)NCCN=Cc1ccccc1O | -1.2 | 0.8 | 1.8 | -0.5 | -5.3 | -3.5 | x
CC(C)c1ccc(NC(=S)NCc2cccs2)cc1 | 0.7 | 8.1* | 6.3 | -3.6 | -6.2 | -3.9 | -2.7
Cc1ccc(C2(C)NC(=O)N(CC(=O)Nc3ccc4c(c3)OCO4)C2=O)cc1 (stereo unspecified) | -0.1 | 11.1* | -13.8 | -1.5 | 1.1 | -1.1 | -3.3
CC1(C)NC(=O)N(c2ccccc2Cl)C1(C)NO (stereo unspecified) | 0.5 | 10.8* | -4.4 | -1.6 | 5.8 | -1.9 | -3.2
COc1ccc(NC(=O)C2CCCN(C(=O)c3ccc(Cl)cc3)C2)cc1Cl (stereo unspecified) | -1.2 | -3.4 | -0.6 | x | 2.4 | x | x
Cn1c(C(=O)N2CCN(C3CCCCC3)CC2)cc2c(=O)n(C)c3ccccc3c21 | x | x | x | -2.4 | x | 2.7 | x
CCCCS(=O)(=O)N1CCCc2nc(-c3ccc(OC)cc3)ccc21 | -0.3 | x | x | x | x | x | x
Cc1nnc(N/N=C/c2ccco2)n1N | 1.4 | 16.3* | -4.7 | -2.9 | -3.6 | -4.9 | -2.1
Cc1cccc(C(=O)Nc2nc3ccc(S(C)(=O)=O)cc3s2)c1 | 0.4 | -2.5 | -1.2 | -3.5 | -2.9 | -2.9 | x
CCOC(=O)C1=CN(Cc2cccc(F)c2)S(=O)(=O)N(CC)C1CCc1ccccc1 (stereo unspecified) | -0.4 | 8.6* | -1.2 | x | -12.6 | x | 0.5
CN1CCN(C(=O)C(=O)c2cn(CC(=O)N3CCCCCC3)c3ccccc23)CC1 | 1.4 | -3.8 | -1.0 | x | -7.9 | x | x
COCCCN=Cc1c(C)[nH]n(-c2ccc(Br)c(C)c2)c1=O | 0.3 | 9.3* | -8.6 | -1.4 | -10.8 | -1.6 | -3.9
CCC(=O)N1CCc2cc(Br)cc(S(=O)(=O)CCC(=O)NCc3ccco3)c21 | x | 14.1* | -4.2 | -2.4 | -12.6 | -1.4 | 0.4
COc1ccc(C(=O)n2cnc(N)n2)cc1 | 0.4 | -2.4 | 13.1 | 0.0 | 2.3 | 1.4 | x
Cc1cc(-c2ccccc2)cc(=O)[nH]1 | 1.3 | 12.8* | -14.7 | x | 3.4 | x | -1.9
CCOC(=O)N(C)c1c(CC)nc2c(OCc3cccc(Cl)c3)cccn12 | 0.9 | 9.2* | x | x | x | x | -3.1
N/C(=N\OC(=O)c1ccccc1Br)c1cccc([N+](=O)[O-])c1 | 0.0 | -3.5 | 0.1 | 1.7 | 6.5 | -3.3 | x
